Reference: article PMC8647718 (Free radical biology & medicine, 2020)
Where “and” joins values, the source holds several entries; their conditions need not be identical. Identical values can stand only once.

Key:
AhR [1] = assay: AhR-luciferase; assay type: cell-based, mouse; conditions: for AhR activation CQ (concentration of quadrupling): H1L6.1c3 cells, luciferase fold vs DMSO normalized to viability
Nrf2 [2] = assay: ARE-luciferase reporter assay in HepG2-ARE cells; assay type: cell-based; conditions: 24 h, 0–25 μM, (−) = concentration range tested did not quadruple Nrf2 activation
HepG2-ARE cells = assay: MTT cell viability assay in HepG2-ARE cells; assay type: cell-based; conditions: read-out: Nrf2 activation IC50 (cell viability reduced by half)
H1L6.1c3 cells = assay: MTT cell viability assay in H1L6.1c3 cells; conditions: for IC50: Mus musculus, read-out: AhR activation IC50 (cell viability reduced by half)
AhR [3] = assay: AhR nuclear translocation, immunoblot of nuclear proteins in HT-29 cells; assay type: cell-based, human; conditions: HT-29, 1 h; GarD 12.5 μM, FICZ 0.5 μM
Procedure, shortened: (§1)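 HT-29 cells exposed to test compound at 12.5 μM, with tBHQ 50 μM or FICZ 0.5 μM as reference activators, over a 6-h time course. Cytosolic and nuclear fractions were collected at set time points, quantified by BCA, and resolved by SDS-PAGE. Blots were probed for AhR or Nrf2, with densities normalised to β-actin or lamin A/C. At least three independent experiments; mean ± SD.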

Nrf2 [4] = assay: Nrf2 nuclear translocation, immunoblot of nuclear proteins in HT-29 cells; assay type: cell-based, human; conditions: HT-29, 1 h; GarD 12.5 μM, tBHQ 50 μM
Procedure, shortened: as §1

Nrf2 [5] = assay: Total Nrf2 protein level, immunoblot of HT-29 whole cell lysates; assay type: cell-based, human; conditions: GarD 0–25 μM, 24 h
Procedure, shortened: (§2)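 HT-29 cells treated for 24 h with test compound, tBHQ 50 μM or FICZ 0.5 μM as references. Densities were normalised to β-actin. Mean ± SD of triplicate experiments; one-way ANOVA with Tukey test, P ≤ 0.05.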

heme oxygenase-1 (HO-1) = assay: HO-1 protein level, immunoblot of HT-29 whole cell lysates; assay type: cell-based, human; conditions: GarD 0–25 μM, 24 h
Procedure, shortened: as §2

HT-29 cells [6] = assay: Total intracellular ROS; assay type: cell-based, human; conditions: HT-29, 12 h; GarD 25 μM, tBHP 25 μM (positive control)
ZO-1 [7] = assay: ZO-1 tight junction protein level, immunoblot in HT-29 cells; assay type: cell-based, human; conditions: HT-29, GarD 0–25 μM, 24 h
occludin [8] = assay: Occludin tight junction protein level, immunoblot in HT-29 cells; assay type: cell-based, human; conditions: HT-29, GarD 0–25 μM, 24 h
[9] = tested on: ZO-2, ZO-3, claudin-1 and claudin-4; assay: Other TJ proteins, immunoblot in HT-29 cells; assay type: cell-based, human; conditions: HT-29, GarD 0–25 μM, data not shown
ZO-1 [10] = assay: ZO-1 immunofluorescence microscopy in HT-29 cells; assay type: cell-based, human
HT-29 monolayers = assay: In vitro permeability assay of FITC-dextran through HT-29 monolayers; assay type: cell-based, human; conditions: HT-29 transwell, GarD 6.25 or 12.5 μM pretreatment 6 h, 100 μM tBHP 16 h
Procedure, shortened: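 HT-29 cells seeded at 1.5 × 10^5 cells/cm2 on transwell inserts and differentiated; only monolayers with TEER above 200 […] were used. Test compound was added apically for 6 h, then 100 μM tBHP for 16 h. Apical 4 kDa FITC-dextran (0.5 mg mL−1 in HBSS/HEPES), HBSS basolateral. Basolateral samples at 0.5–4 h read at 485/530 nm; % of control.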

HT-29 cells [11] = assay: tBHP-induced ROS production; assay type: cell-based, human
AhR [12] = assay: AhR protein level, immunoblot of HT-29 cell lysates; assay type: cell-based, human; conditions: HT-29, 24 h; GarD 12.5 μM, FICZ 500 nM
Procedure, shortened: as §2

Cyp1a1 = Cyp1a1 protein level, immunoblot of HT-29 cell lysates; assay type: cell-based, human; conditions: HT-29, 24 h; GarD 12.5 μM, FICZ 500 nM
Procedure, shortened: as §2

Nrf2 [13] = conditions: HT-29 cells, 10 μM; cited from earlier work
ZO-1 [14] = assay: tBHP oxidative stress-induced TJ disruption, ZO-1 immunoblot in HT-29 cells; assay type: cell-based, human; conditions: HT-29, tBHP 50 μM, 16 h
occludin [15] = assay: tBHP oxidative stress-induced TJ disruption, occludin immunoblot in HT-29 cells; assay type: cell-based, human; conditions: HT-29, tBHP 50 μM, 16 h
claudin-1 = assay: tBHP oxidative stress-induced TJ disruption, claudin-1 immunoblot in HT-29 cells; assay type: cell-based, human; conditions: HT-29, tBHP 50 μM, 16 h

With CC(C)=CCc1c(O)c(CC=C(C)C)c2oc3c(O)cccc3c(=O)c2c1O [Compound 1, 8-desoxygartanin] the “AhR activation CQ (concentration of quadrupling)” value (“AhR activation CQ” for short) (AhR [1]; 24 h) was 0.162 ± 0.001 µM and the “Nrf2 activation CQ (concentration of quadrupling)” value (“Nrf2 activation CQ” below) (Nrf2 [2]) was 22.19 ± 1.24 µM.

In the case of CC(C)=CCc1c(O)c(CC=C(C)C)c2oc3c(O)ccc(O)c3c(=O)c2c1O [Compound 2, gartanin], the “Nrf2 activation CQ” value (Nrf2 [2]) is reported as 9.4 µM and 9.43 ± 1.90 µM, the IC50 (HepG2-ARE cells) is reported as 63.6 ± 1.94 µM and the IC50 (H1L6.1c3 cells) is reported as 36.5 ± 0.71 µM.

In the case of COc1c(O)cc2oc3cc(O)c(CC=C(C)C)c(O)c3c(=O)c2c1CC=C(C)C [Compound 3, α-mangostin], the “Nrf2 activation CQ” value (Nrf2 [2]) is reported as 16.25 ± 0.46 µM.

For COc1cc2oc3cc(O)c(OC)c(CC=C(C)C)c3c(=O)c2c(O)c1CC=C(C)C [Compound 5, β-mangostin], the “CQ value relative to the rest of the compounds” value (AhR [1]; AhR activation, H1L6 cells) was 10–36 times higher and the “AhR activation CQ” value (AhR [1]; 24 h) was 5.125 ± 0.006 µM.

For COc1c(O)cc2oc3cc(O)c(CC=C(C)C)c(O)c3c(=O)c2c1CCC(C)(C)O [Compound 6, garcinone D], the “AhR activation CQ” value (AhR [1]; 24 h) was 0.142 µM and 0.142 ± 0.008 µM, the “Nrf2 activation CQ” value (Nrf2 [2]) was 8.0 µM and 8.08 ± 0.07 µM and the IC50 (HepG2-ARE cells) was 38.5 ± 7.27 µM. For the same molecule, the “nuclear AhR accumulation (peak)” value (AhR [3]) was 3.8 fold increase vs control, the “nuclear Nrf2 level” value (Nrf2 [4]) was 1.9 fold greater than the control and the “increase in total Nrf2 protein vs control” value (Nrf2 [5]) was 40%. For the same molecule, the “increase in HO-1 protein vs control” value (heme oxygenase-1 (HO-1)) was 37%, the “ROS level (DCF fluorescence) relative to untreated control” value (HT-29 cells [6]) was 2 fold and the “increase in ZO-1 protein relative to untreated controls” value (ZO-1 [7]) was 34–83%. The “increase in occludin protein relative to untreated controls” value (occludin [8]) was 22–91%, the “inducing effect on other TJ proteins (ZO-2, ZO-3, claudin-1, claudin-4)” value [9] was “no inducing effect” and the “ZO-1 intensity lost to tBHP treatment rescued” value (ZO-1 [10]; HT-29, 2-h pre-treatment GarD 12.5 μM, co-incubation with tBHP 16 h) was 45%. For the same molecule, the “tBHP induced leakage of FITC-dextran” value (HT-29 monolayers) was “dose-dependently inhibited”, the “suppression of tBHP-induced ROS production vs tBHP” value (HT-29 cells [11]; HT-29, GarD pretreatment (0–25 μM, 6 h), dose-dependent) was 25 to 68% and the “AhR activation IC50 (cell viability reduced by half)” value (H1L6.1c3 cells; H1L6 cells, MTT, max 100 μM, (−) = did not exhibit >50% cell toxicity at the concentration range tested) was “without exhibiting >50% H1L6 cell toxicity”. For the same molecule, the IC50 (H1L6.1c3 cells) was over 100 µM.

With CC(C)=CCc1c(O)cc2oc3cc(O)c(O)c(CC=C(C)C)c3c(=O)c2c1O [Compound 7, γ-mangostin] the “Nrf2 activation CQ” value (Nrf2 [2]) was 14.93 ± 0.10 µM.

In the case of O=Cc1c2[nH]c3ccccc3c2cc2[nH]c3ccccc3c12 [FICZ, 6-formylindolo[3,2-b] carbazole, reference compound], the “increase of luminescence signal” value (AhR [1]; FICZ 500 nM, 24 h, H1L6 cells) is reported as 43 fold of control, the “nuclear AhR accumulation (peak)” value (AhR [3]) is reported as 4.6 fold increase vs control and the “increase in AhR protein” value (AhR [12]) is reported as 2.8 fold. For the same molecule, the “increase in Cyp1a1 protein” value (Cyp1a1) was 3.5 fold.

In the case of C[S+]([O-])CCCCN=C=S (stereo not shown) [sulforaphane], the “induction of Nrf2 relative to the control” value (Nrf2 [13]) is listed as 200%.

With CC(C)(C)OO [tBHP, tert-butyl hydroperoxide, reference compound] the “ROS level (DCF fluorescence) relative to untreated control” value (HT-29 cells [6]) was 4 fold, the “reduction in ZO-1 compared to untreated controls” value (ZO-1 [14]) was 68% and the “reduction in occludin compared to untreated controls” value (occludin [15]) was 28%. For the same molecule, the “reduction in claudin-1 compared to untreated controls” value (claudin-1) was 48%, the ZO-1 fluorescence intensity (ZO-1 [10]; HT-29, tBHP 50 μM, 16 h) was 45 % of the control and the “increase in total ROS levels relative to controls” value (HT-29 cells [11]; HT-29, 2 mM tBHP, 4 h) was 2 fold.

In the case of CC(C)(C)c1cc(O)ccc1O [tBHQ, tert-butyl hydroquinone, reference compound], the “nuclear Nrf2 level” value (Nrf2 [4]) is reported as “Nuclear translocation of Nrf2 was also demonstrated”.
